Calls of active or inactive are those of the source. No cut-off for these calls is given here.
Columns and labels:
Rattus norvegicus [1] = assay: Neuroprotective activity in Sprague-Dawley rat model of transient middle cerebral artery occlusion stroke model assessed as neurological deficit at 80 mg/kg administered via oral gavage for 7 days after ischemia onset measured 24 hrs after middle cerebral artery occlusion by Longa's method; format: functional, organism-based; details: in the assay text read “before ischemia onset” for “after ischemia onset”
Outline: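 Male SD rats (280–320 g) received daily gavage for 7 days, with 0.5% CMC-Na as vehicle. Two hours after the last dose they underwent 2 h MCAO with reperfusion under chloral hydrate anesthesia; core temperature was held at 37 °C. Neurological deficit was scored blinded by Longa's method 24 h after reperfusion, between 10 and 11 a.m. Kruskal–Wallis test followed by Mann–Whitney U test.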

Rattus norvegicus [2] = assay: Antioxidant activity in Sprague-Dawley rat brain tissue model of transient middle cerebral artery occlusion stroke model assessed as increase in glutathione peroxidase levels per mg of protein at 80 mg/kg […] measured 24 hrs after reperfusion by DTNB assay relative to control; format: functional
Rattus norvegicus [3] = assay: Antioxidant activity in Sprague-Dawley rat brain tissue model of transient middle cerebral artery occlusion stroke model assessed as increase in superoxide dismutase levels per mg of protein at 80 mg/kg […] measured 24 hrs after reperfusion by nitroblue tetrazolium assay relative to control; format: functional
[4] = Antiplatelet activity in rabbit platelet-rich plasma assessed as inhibition of ADP-induced platelet aggregation at 0.1 mM preincubated for 5 mins followed by addition of ADP measured within 5 mins by Borns turbidimetric method; format: functional; details: Oryctolagus cuniculus
Outline: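 Rabbit carotid blood was citrated (3.8%, 9:1). PRP was obtained at 500 g for 10 min and PPP at 3000 g for 10 min. PRP was preincubated in duplicate for 5 min at 37 °C with 0.1 mM compound, plus carboxy-PTIO or BSS where indicated. ADP was then added and maximal light transmission recorded within 5 min, within 3 h of blood collection. Inhibition % was calculated versus control. Mean ± SD of three independent experiments.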

[5] = Antiplatelet activity in rabbit platelet-rich plasma assessed as inhibition of ADP-induced platelet aggregation preincubated for 5 mins followed by addition of ADP measured within 5 mins by Borns turbidimetric method; format: functional; details: Oryctolagus cuniculus
Outline: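 Platelet-rich plasma from citrated rabbit carotid blood was preincubated in duplicate at 37 °C for 5 min with compound at 0.1, 0.2, 0.4, 0.8 or 1.6 mM. ADP-induced aggregation was then recorded turbidimetrically, as maximal light transmission within 5 min. Inhibition was calculated versus vehicle control, and IC50 values were derived. Mean ± SD, n = 6, ANOVA/Tukey.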

IC50 [5]: 740 µM
SMILES: CCCCC1OC(=O)c2ccccc21 (stereo not drawn) [RAC-3-N-BUTYLPHTHALIDE]
Activity (Rattus norvegicus [1]): inactive
Activity (Rattus norvegicus [2]): 63.55%
Activity (Rattus norvegicus [3]): 24.36%
inhibition at 100 µM [4]: 12.9%

From ChEMBL document CHEMBL3792374, “Discovery of a ring-opened derivative of 3-n-butylphthalide bearing NO/H2S-donating moieties as a potential anti-ischemic stroke agent” (Eur J Med Chem, 2016)
